Data on 15 compounds can be found in ChEMBL document CHEMBL1131143, “Predictive models for GABAA/benzodiazepine receptor subtypes: studies of quantitative structure-activity relationships for imidazobenzodiazepines at five recombinant GABAA/benzodiazepine receptor subtypes [alphaxbeta3gamma2 (x = 1-3, 5, and 6)] via comparative molecular field analysis” (J Med Chem, 1998).

Structures are written as SMILES.

Type in all cases: protein-complex assay
Assay [1] has as its target T1, GABA-A receptor; alpha-6/beta-3/gamma-2 (Homo sapiens, UniProt P18507+P28472+Q16445). Nature of the assay: Inhibition of Gamma-aminobutyric acid A receptor alpha-6-beta-3-gamma-2 at 1 uM. Summed up: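 Competition binding on Ltk⁻ cells expressing human α6β3γ2, radioligand [³H]Ro 15-4513. Cells scraped into PBS, spun at 3000g, resuspended in 10 mM KH₂PO₄/100 mM KCl pH 7.4. Nonspecific binding with 10⁻⁵ M diazepam; 1 h to equilibrium at 4 °C; filtration, ice-cold buffer wash, scintillation counting.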

The target of assay [2] is T2, GABA-A receptor; alpha-5/beta-3/gamma-2 (Homo sapiens, UniProt P18507+P28472+P31644).
T2 sequence (P18507 whole entry): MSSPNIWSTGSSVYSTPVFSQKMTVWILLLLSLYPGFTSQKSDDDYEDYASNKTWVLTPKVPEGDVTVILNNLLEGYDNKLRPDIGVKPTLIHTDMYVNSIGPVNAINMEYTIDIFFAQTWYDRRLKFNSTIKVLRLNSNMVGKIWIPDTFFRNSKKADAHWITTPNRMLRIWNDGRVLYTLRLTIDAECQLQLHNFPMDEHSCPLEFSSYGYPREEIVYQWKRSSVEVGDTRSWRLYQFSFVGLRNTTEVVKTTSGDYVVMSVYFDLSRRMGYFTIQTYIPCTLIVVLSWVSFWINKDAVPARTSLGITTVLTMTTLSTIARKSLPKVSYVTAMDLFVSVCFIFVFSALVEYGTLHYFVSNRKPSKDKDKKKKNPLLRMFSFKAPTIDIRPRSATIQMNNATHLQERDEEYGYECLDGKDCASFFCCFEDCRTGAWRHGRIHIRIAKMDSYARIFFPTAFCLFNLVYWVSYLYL
T2 sequence (P28472 whole entry): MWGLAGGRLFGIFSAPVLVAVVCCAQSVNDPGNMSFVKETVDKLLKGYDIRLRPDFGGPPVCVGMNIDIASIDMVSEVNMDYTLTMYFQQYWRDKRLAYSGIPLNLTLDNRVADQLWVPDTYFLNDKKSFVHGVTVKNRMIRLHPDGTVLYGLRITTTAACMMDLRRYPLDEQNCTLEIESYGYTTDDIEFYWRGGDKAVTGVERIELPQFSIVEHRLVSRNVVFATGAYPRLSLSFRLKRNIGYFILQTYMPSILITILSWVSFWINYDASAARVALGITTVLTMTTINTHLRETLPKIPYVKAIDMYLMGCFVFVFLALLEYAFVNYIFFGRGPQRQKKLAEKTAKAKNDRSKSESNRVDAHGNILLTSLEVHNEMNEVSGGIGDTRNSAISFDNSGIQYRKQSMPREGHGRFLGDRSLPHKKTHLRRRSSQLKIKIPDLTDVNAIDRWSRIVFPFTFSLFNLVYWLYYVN
T2 sequence (P31644 whole entry): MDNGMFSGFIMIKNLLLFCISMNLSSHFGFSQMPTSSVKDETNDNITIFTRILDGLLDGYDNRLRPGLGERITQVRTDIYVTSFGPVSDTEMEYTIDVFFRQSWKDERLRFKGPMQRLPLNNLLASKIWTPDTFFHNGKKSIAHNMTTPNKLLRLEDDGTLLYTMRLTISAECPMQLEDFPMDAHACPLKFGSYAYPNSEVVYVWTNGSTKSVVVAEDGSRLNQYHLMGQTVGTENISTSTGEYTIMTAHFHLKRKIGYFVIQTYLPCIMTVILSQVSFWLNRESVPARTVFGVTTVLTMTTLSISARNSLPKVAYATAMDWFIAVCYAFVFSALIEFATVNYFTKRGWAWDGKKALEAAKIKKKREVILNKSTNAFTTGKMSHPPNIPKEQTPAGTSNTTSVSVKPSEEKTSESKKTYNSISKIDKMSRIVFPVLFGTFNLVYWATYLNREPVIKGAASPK
Nature of the assay: Binding affinity for Gamma-aminobutyric acid A receptor alpha-5-beta-3-gamma-2.

Assay [3] addresses T3, GABA-A receptor; alpha-1/beta-3/gamma-2 (Homo sapiens) (UniProt P14867+P18507+P28472). Briefly: Inhibition of GABA-A benzodiazepine receptor alpha-1-beta-3-gamma-2 subunits at 1 uM.
In assay [4] the target is GABA-A receptor; alpha-2/beta-3/gamma-2 (Homo sapiens) (UniProt P18507+P28472+P47869). Briefly: Inhibition of GABA-A benzodiazepine receptor alpha-2-beta-3-gamma-2 subunits at 1 uM.
The target of assay [5] is GABA-A receptor; alpha-3/beta-3/gamma-2 (Homo sapiens) (UniProt P18507+P28472+P34903). Briefly: Inhibition of GABA-A benzodiazepine receptor alpha-3-beta-3-gamma-2 subunits at 1 uM.
For assay [6], the target named is T1, GABA-A receptor; alpha-6/beta-3/gamma-2. Nature of the assay: Binding affinity against Gamma-aminobutyric acid A receptor alpha-6-beta-3-gamma-2. Summed up: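 Cells scraped into PBS, spun at 3000g, resuspended in 10 mM KH₂PO₄/100 mM KCl pH 7.4. Nonspecific binding with 10⁻⁵ M diazepam; 1 h to equilibrium at 4 °C; filtration, ice-cold buffer wash, scintillation counting.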

For assay [7], the target named is T4, GABA-A receptor; alpha-1/beta-3/gamma-2 (Homo sapiens, UniProt P14867+P18507+P28472).
T4 sequence (P14867 whole entry): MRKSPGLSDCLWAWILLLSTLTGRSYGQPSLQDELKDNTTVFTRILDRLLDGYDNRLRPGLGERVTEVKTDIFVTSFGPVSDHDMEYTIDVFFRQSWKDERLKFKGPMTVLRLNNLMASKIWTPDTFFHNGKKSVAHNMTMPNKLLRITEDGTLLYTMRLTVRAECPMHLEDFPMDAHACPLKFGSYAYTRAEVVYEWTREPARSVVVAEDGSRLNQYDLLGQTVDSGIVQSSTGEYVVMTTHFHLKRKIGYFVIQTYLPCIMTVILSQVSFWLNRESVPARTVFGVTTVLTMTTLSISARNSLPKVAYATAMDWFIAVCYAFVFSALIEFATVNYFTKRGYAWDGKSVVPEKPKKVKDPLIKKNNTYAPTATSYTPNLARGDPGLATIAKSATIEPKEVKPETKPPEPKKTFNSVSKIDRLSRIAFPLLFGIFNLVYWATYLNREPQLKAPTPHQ
T4 sequence (P18507 whole entry): T2 sequence (P18507 whole entry)
T4 sequence (P28472 whole entry): T2 sequence (P28472 whole entry)
Briefly: Binding affinity against alpha-1-beta-3-gamma-2 GABAA/BzR receptor subtype.

Assay [8] has as its target T3, GABA-A receptor; alpha-1/beta-3/gamma-2 (Homo sapiens). Briefly: It is the ratio of Ki value for alpha-1-beta-3-gamma-2 to that of alpha-5-beta-3-gamma-2.
Assay [9] has as its target T5, GABA-A receptor; alpha-3/beta-3/gamma-2 (Homo sapiens, UniProt P18507+P28472+P34903).
T5 sequence (P18507 whole entry): T2 sequence (P18507 whole entry)
T5 sequence (P28472 whole entry): T2 sequence (P28472 whole entry)
T5 sequence (P34903 whole entry): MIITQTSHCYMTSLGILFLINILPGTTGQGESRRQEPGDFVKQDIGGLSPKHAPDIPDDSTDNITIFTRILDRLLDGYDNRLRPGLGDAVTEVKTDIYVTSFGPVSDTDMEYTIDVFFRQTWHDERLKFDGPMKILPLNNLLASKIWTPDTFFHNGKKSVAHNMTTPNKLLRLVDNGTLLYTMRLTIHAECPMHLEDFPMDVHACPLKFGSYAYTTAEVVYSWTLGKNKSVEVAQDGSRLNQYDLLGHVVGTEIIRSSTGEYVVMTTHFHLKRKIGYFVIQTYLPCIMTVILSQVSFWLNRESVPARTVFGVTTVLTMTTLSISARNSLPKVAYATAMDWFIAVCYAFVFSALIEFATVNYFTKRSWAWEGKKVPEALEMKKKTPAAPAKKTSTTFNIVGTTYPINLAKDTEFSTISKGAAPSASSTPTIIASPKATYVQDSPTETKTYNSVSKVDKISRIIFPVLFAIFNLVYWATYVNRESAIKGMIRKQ
Nature of the assay: Binding affinity against alpha-3-beta-3-gamma-2 GABAA/BzR receptor subtype.

Assay [10] deals with T6, GABA-A receptor; alpha-2/beta-3/gamma-2 (Homo sapiens, UniProt P18507+P28472+P47869).
T6 sequence (P18507 whole entry): T2 sequence (P18507 whole entry)
T6 sequence (P28472 whole entry): T2 sequence (P28472 whole entry)
T6 sequence (P47869 whole entry): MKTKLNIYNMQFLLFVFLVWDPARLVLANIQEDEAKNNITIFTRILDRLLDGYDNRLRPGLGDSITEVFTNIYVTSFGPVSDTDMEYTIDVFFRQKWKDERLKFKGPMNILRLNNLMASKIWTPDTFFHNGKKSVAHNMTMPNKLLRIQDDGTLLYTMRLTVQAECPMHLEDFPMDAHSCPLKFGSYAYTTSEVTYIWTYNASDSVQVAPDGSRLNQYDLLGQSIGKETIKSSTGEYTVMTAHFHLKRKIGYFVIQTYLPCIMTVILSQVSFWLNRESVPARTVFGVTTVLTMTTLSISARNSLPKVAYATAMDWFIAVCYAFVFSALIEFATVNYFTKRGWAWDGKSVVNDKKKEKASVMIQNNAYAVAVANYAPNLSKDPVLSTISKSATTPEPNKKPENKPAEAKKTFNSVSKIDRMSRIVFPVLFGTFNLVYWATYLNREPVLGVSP
Briefly: Binding affinity tested against alpha-2-beta-3-gamma-2 GABAA/BzR receptor subtype.

T1 sequence (Q16445 whole entry, one chain of several): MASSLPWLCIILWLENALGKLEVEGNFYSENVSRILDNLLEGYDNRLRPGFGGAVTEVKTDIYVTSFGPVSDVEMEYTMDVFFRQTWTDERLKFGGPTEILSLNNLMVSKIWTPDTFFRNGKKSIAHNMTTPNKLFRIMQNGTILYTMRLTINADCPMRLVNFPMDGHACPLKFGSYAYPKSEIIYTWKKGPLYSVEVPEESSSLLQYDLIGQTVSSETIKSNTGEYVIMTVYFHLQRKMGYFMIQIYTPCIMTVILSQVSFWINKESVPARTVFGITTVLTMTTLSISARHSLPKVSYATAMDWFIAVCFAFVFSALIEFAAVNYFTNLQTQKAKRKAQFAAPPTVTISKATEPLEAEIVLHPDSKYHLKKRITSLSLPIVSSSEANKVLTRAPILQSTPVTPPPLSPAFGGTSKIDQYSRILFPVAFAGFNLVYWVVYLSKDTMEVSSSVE

What is called inhibition is the change of the read-out against control, counted positive when it falls. What is called Ki is the equilibrium dissociation constant of an inhibitor or competing ligand from its target. For `C#Cc1ccc2c(c1)C(=O)N1CC[C@H]1c1c(-c3nc(-c4ccccc4)no3)ncn1-2`, the inhibition was 14% in assay [1], 10% in assay [3], 29% in assay [4] and 15% in [5]. Further, the inhibitory constant (Ki) in assay [2] was found to be 374 nM.
Regarding `C#Cc1ccc2c(c1)C(=O)N1CCC[C@H]1c1c(-c3nc(C)no3)ncn1-2`, the Ki is 301 nM in assay [6]; 3.7 nM in assay [2]; 89 nM in [7]; 91 nM in assay [9]; 70 nM in assay [10]. In addition, the Ratio in assay [8] was 24.
With `CC(=O)c1ncn2c1CN(C)C(=O)c1cc(Cl)ccc1-2`, the Ki was 29500 nM in [6]; 2610 nM in assay [2]; 17500 nM in assay [7]; 22100 nM in assay [9]; 33800 nM in [10]. Besides, the Ratio in [8] was 6.7.
With `C#Cc1ccc2c(c1)C(=O)N1CCC[C@@H]1c1c(C(=O)OCC)ncn1-2`, the Ki in assay [6] is 61 nM; in [2], 7.2 nM; in assay [7], 283 nM; in assay [9], 102 nM; in assay [10], 318 nM. For the same compound, in assay [8], the Ratio amounted to 39.
As to `CCOC(=O)c1ncn2c1[C@@H]1CCN1C(=O)c1cc(C#C[Si](C)(C)C)ccc1-2`, the Ki is 180 nM in assay [6]; 2.6 nM in assay [2]; 83 nM in assay [7]; 48 nM in [9]; 60 nM in assay [10]. The Ratio in [8] was found to be 32.
Regarding `CCOC(=O)c1ncn2c1[C@@H]1CCCN1C(=O)c1cc(C#C[Si](C)(C)C)ccc1-2`, the Ki turned out to be 340 nM in assay [6]; 4 nM in [2]; 200 nM in assay [7]; 79 nM in assay [9]; 124 nM in assay [10]. Further, the Ratio in assay [8] came to 50.
As for `CN1Cc2c(C(=O)OC(C)(C)C)ncn2-c2ccc(C#CC[Si](C)(C)C)cc2C1=O`, the Ki amounted to 301 nM in [6]; 23 nM in [2]; 275 nM in assay [7]; 337 nM in assay [9]; 387 nM in assay [10]. Besides, the Ratio in assay [8] amounted to 12.
With `CCOC(=O)c1ncn2c1[C@@H]1CCN1C(=O)c1cc(Br)ccc1-2`, the Ki in [6] worked out at 31 nM; in assay [2] it was 0.3 nM; in assay [7], 17 nM; in assay [9] it was 6.7 nM; in [10], 13 nM. Besides, in assay [8], the Ratio was found to be 56.
Consider `CN1Cc2c(CCl)ncn2-c2ccc(Cl)cc2C1=O`, for which the inhibitory constant (Ki) was more than 300 nM in [6]; 28.5 nM in assay [2]; more than 300 nM in assay [7]; more than 300 nM in assay [9]; more than 300 nM in [10]. Further, the Ratio in assay [8] is more than 10.5.
For `CCCCCc1ncn2c1CN(C)C(=O)c1cc(Cl)ccc1-2`, the inhibition constant (Ki) in assay [6] was determined as 960 nM; in assay [2], 369 nM; in assay [7], 2050 nM; in assay [9], 2910 nM; in assay [10] it was 2900 nM. Besides, in assay [8], the Ratio was determined as 5.6.
As to `CN1Cc2c(C(=O)OC(C)(C)C)ncn2-c2ccc(Cl)cc2C1=O`, the inhibition constant (Ki) in assay [6] turned out to be 4 nM; in assay [2], 0.65 nM; in assay [7], 17.3 nM; in assay [9], 29.1 nM; in assay [10] it was 21.6 nM. For the same compound, in assay [8], the Ratio turned out to be 26.6.
Turning to `C#Cc1ccc2c(c1)C(=O)N1CC[C@H]1c1c(C(=O)OCC)ncn1-2`, the inhibitory constant (Ki) in [6] amounted to 42 nM; in [2], 0.37 nM; in [7], 21 nM; in [9] it was 10 nM; in [10], 12 nM. Also, the Ratio in assay [8] came out at 57.
`CN1Cc2c(C(=O)OC(C)(C)C)ncn2-c2ccc([N+](=O)[O-])cc2C1=O`: the Ki in assay [6] is 22.5 nM; in assay [2] it was 3.5 nM; in assay [7], 12.8 nM; in [9], 30.2 nM; in assay [10], 49.8 nM. Besides, the Ratio in assay [8] amounted to 3.7.
Take `CC#Cc1ccc2c(c1)C(=O)N(C)Cc1c(C(=O)OCC)ncn1-2`: the inhibition constant Ki is more than 100 nM in assay [6]; 1.68 nM in assay [2]; 10.1 nM in assay [7]; 16.5 nM in assay [9]; 22.2 nM in assay [10]. Also, in [8], the Ratio is 6.
As for `C#Cc1ccc2c(c1)C(=O)N1CCC[C@H]1c1c(C(=O)OCC)ncn1-2`, the Ki was 126 nM in [6]; 1.3 nM in [2]; 59 nM in [7]; 27 nM in assay [9]; 44 nM in assay [10]. For the same compound, the Ratio in assay [8] amounted to 45.
